Measurements: ChEMBL document CHEMBL4270522, “Halogenated trimethoprim derivatives as multidrug-resistant Staphylococcus aureus therapeutics” (Bioorg Med Chem, 2018)
In brackets after ≈: the same amount, converted by molar mass.

Tests used:
Staphylococcus aureus [1] = assay: Antibacterial activity against methicillin-resistant Staphylococcus aureus USA300 at 5 ug after 18 to 20 hrs by CLSI disk diffusion assay; type: functional; conditions: read-out: DIZ
Procedure, shortened: (§1)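 Disk diffusion on 4 mm Mueller-Hinton agar swabbed with about 10^8 CFU/mL suspension in PBS; 6 mm paper disk loaded with 5 µg compound in DMSO; 37 °C ambient air for 18–20 h; diameter of the complete inhibition zone measured in mm with callipers from the plate back; at least three independent experiments, mean with standard error; 6 mm means no inhibition.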

Staphylococcus aureus [2] = assay: Antibacterial activity against hospital-associated methicillin-resistant Staphylococcus aureus COL after 20 hrs by CLSI microdilution assay; type: functional
Staphylococcus aureus [3] = assay: Bactericidal activity against hospital-associated methicillin-resistant Staphylococcus aureus COL preincubated for 20 hrs followed by agar plating and measured after 18 to 20 hrs; type: functional
Procedure, shortened: (§2)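 MBC taken from broth microdilution (final about 10^5 CFU/mL, Mueller-Hinton broth, 37 °C for 20 h). Clear wells (basal optical density) were spread on TSA plates and incubated at 37 °C for 18–20 h. The lowest concentration giving no colonies is reported. At least triplicate.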

Staphylococcus aureus [4] = assay: Antibacterial activity against hospital-associated methicillin-resistant Staphylococcus aureus COL at 5 ug after 18 to 20 hrs by CLSI disk diffusion assay; type: functional; conditions: read-out: DIZ; procedure, shortened: as §1
Staphylococcus aureus [5] = assay: Antibacterial activity against methicillin-resistant Staphylococcus aureus USA300 after 20 hrs by CLSI microdilution assay; type: functional; conditions: USA300, 20 h
Staphylococcus aureus [6] = assay: Bactericidal activity against methicillin-susceptible Staphylococcus aureus ATCC 29213 preincubated for 20 hrs followed by agar plating and measured after 18 to 20 hrs; type: functional
Procedure, shortened: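 Broth microdilution per CLSI guideline. Compounds diluted 2-fold in MHB from 100 mM DMSO stocks. Inoculum ~10^5 CFU/mL final, from overnight TSB culture diluted in PBS. Plates incubated at 37 °C. Wells without growth by optical density spread on TSA and incubated at 37 °C. MBC is the lowest concentration giving no colonies. At least triplicate.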

Staphylococcus aureus [7] = assay: Bactericidal activity against methicillin-resistant Staphylococcus aureus USA300 preincubated for 20 hrs followed by agar plating and measured after 18 to 20 hrs; type: functional; procedure, shortened: as §2
Staphylococcus aureus [8] = assay: Antibacterial activity against methicillin-susceptible Staphylococcus aureus ATCC 25923 at 5 ug after 18 to 20 hrs by CLSI disk diffusion assay; type: functional; conditions: read-out: DIZ
Procedure, shortened: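 Mueller-Hinton agar, 4 mm deep, swabbed with PBS-diluted overnight TSB culture (~10^8 CFU/mL). Paper disk (6 mm) loaded with compound in DMSO, incubated 37 °C in ambient air. Complete inhibition zone diameter read from plate back with callipers; 6 mm means no inhibition. At least three independent experiments, mean with standard error.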

A549 = assay: Cytotoxicity against human A549 cells after 24 to 48 hrs by fluorescence-based assay; type: cell-based
Procedure, shortened: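 A549 cells, ~10^4 per well in DMEM, given 2-fold serial dilutions of compound (DMSO stock diluted in DMEM). Incubated at 37 °C, 5% CO2. PrestoBlue added for 1 h, then fluorescence read at excitation 535 nm and emission 610 nm as a measure of viable cells.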

Staphylococcus aureus [9] = assay: Antibacterial activity against methicillin-susceptible Staphylococcus aureus ATCC 29213 after 20 hrs by CLSI microdilution assay; type: functional; conditions: ATCC 29213, 20 h
Staphylococcus aureus [10] = assay: Synergistic antibacterial activity against hospital-associated methicillin-resistant Staphylococcus aureus COL in presence of TMP-Br after 20 hrs by broth microdilution-based checkerboard titration assay; type: functional
Staphylococcus aureus [11] = assay: Potentiation of TMP-Cl-mediated antibacterial activity against hospital-associated methicillin-resistant Staphylococcus aureus COL assessed as TMP-Cl MIC after 20 hrs by CLSI microdilution assay (reference value: 5 microg/ml); type: functional
Staphylococcus aureus [12] = assay: Potentiation of TMP-I-mediated antibacterial activity against hospital-associated methicillin-resistant Staphylococcus aureus COL assessed as TMP-I MIC after 20 hrs by CLSI microdilution assay (reference value: 2.50 microg/ml); type: functional
Staphylococcus aureus [13] = assay: Synergistic antibacterial activity against methicillin-susceptible Staphylococcus aureus ATCC 29213 in presence of TMP-Br after 20 hrs by broth microdilution-based checkerboard titration assay; type: functional
Staphylococcus aureus [14] = assay: Synergistic antibacterial activity against methicillin-resistant Staphylococcus aureus USA300 in presence of TMP-I after 20 hrs by broth microdilution-based checkerboard titration assay; type: functional
Staphylococcus aureus [15] = assay: microbe, parasite or virus in culture; type: functional; conditions: USA300, 20 h
Staphylococcus aureus [16] = assay: Potentiation of TMP-mediated antibacterial activity against hospital-associated methicillin-resistant Staphylococcus aureus COL assessed as TMP MIC after 20 hrs by CLSI microdilution assay (reference value: 5 microg/ml); type: functional
Staphylococcus aureus [17] = assay: microbe, parasite or virus in culture; type: functional; conditions: ATCC 29213, 20 h
Staphylococcus aureus [18] = assay: Synergistic antibacterial activity against methicillin-resistant Staphylococcus aureus USA300 in presence of TMP-Cl after 20 hrs by broth microdilution-based checkerboard titration assay; type: functional
Staphylococcus aureus [19] = assay: microbe, parasite or virus in culture; type: functional; conditions: ATCC 29213, 20 h; remark: listed apart in the source
Staphylococcus aureus [20] = assay: Synergistic antibacterial activity against methicillin-susceptible Staphylococcus aureus ATCC 29213 in presence of TMP-Cl after 20 hrs by broth microdilution-based checkerboard titration assay; type: functional
Staphylococcus aureus [21] = assay: microbe, parasite or virus in culture; type: functional; conditions: ATCC 29213, 20 h; remark: listed apart in the source
Staphylococcus aureus [22] = assay: Synergistic antibacterial activity against hospital-associated methicillin-resistant Staphylococcus aureus COL in presence of TMP-Cl after 20 hrs by broth microdilution-based checkerboard titration assay; type: functional
Staphylococcus aureus [23] = assay: microbe, parasite or virus in culture; type: functional; conditions: USA300, 20 h; remark: listed apart in the source
Staphylococcus aureus [24] = assay: Synergistic antibacterial activity against hospital-associated methicillin-resistant Staphylococcus aureus COL in presence of TMP after 20 hrs by broth microdilution-based checkerboard titration assay; type: functional
Staphylococcus aureus [25] = assay: Potentiation of TMP-Br-mediated antibacterial activity against hospital-associated methicillin-resistant Staphylococcus aureus COL assessed as TMP-Br MIC after 20 hrs by CLSI microdilution assay (reference value: 5 microg/ml); type: functional
Staphylococcus aureus [26] = assay: Synergistic antibacterial activity against methicillin-resistant Staphylococcus aureus USA300 in presence of TMP-Br after 20 hrs by broth microdilution-based checkerboard titration assay; type: functional
Staphylococcus aureus [27] = assay: Synergistic antibacterial activity against methicillin-susceptible Staphylococcus aureus ATCC 29213 in presence of TMP after 20 hrs by broth microdilution-based checkerboard titration assay; type: functional
Staphylococcus aureus [28] = assay: Synergistic antibacterial activity against methicillin-susceptible Staphylococcus aureus ATCC 29213 in presence of TMP-I after 20 hrs by broth microdilution-based checkerboard titration assay; type: functional
Staphylococcus aureus [29] = assay: microbe, parasite or virus in culture; type: functional; conditions: USA300, 20 h; remark: listed apart in the source
Staphylococcus aureus [30] = assay: Synergistic antibacterial activity against methicillin-resistant Staphylococcus aureus USA300 in presence of TMP after 20 hrs by broth microdilution-based checkerboard titration assay; type: functional
Staphylococcus aureus [31] = assay: Potentiation of TMP-Cl-mediated antibacterial activity against methicillin-resistant Staphylococcus aureus USA300 assessed as TMP-Cl MIC after 20 hrs by CLSI microdilution assay (reference value: 2.50 microg/ml); type: functional; conditions: USA300, 20 h
Staphylococcus aureus [32] = assay: Synergistic antibacterial activity against hospital-associated methicillin-resistant Staphylococcus aureus COL in presence of TMP-I after 20 hrs by broth microdilution-based checkerboard titration assay; type: functional
Staphylococcus aureus [33] = assay: microbe, parasite or virus in culture; type: functional; conditions: ATCC 29213, 20 h; remark: listed apart in the source
Staphylococcus aureus [34] = assay: Synergistic antibacterial activity against methicillin-susceptible Staphylococcus aureus ATCC 29213 in presence of sulfamethoxazole after 20 hrs by broth microdilution-based checkerboard titration assay; type: functional
Staphylococcus aureus [35] = assay: Synergistic antibacterial activity against hospital-associated methicillin-resistant Staphylococcus aureus COL in presence of sulfamethoxazole after 20 hrs by broth microdilution-based checkerboard titration assay; type: functional
Staphylococcus aureus [36] = assay: Synergistic antibacterial activity against methicillin-resistant Staphylococcus aureus USA300 in presence of sulfamethoxazole after 20 hrs by broth microdilution-based checkerboard titration assay; type: functional
Staphylococcus aureus [37] = assay: Synergistic antibacterial activity against methicillin-resistant Staphylococcus aureus USA300 assessed as fractional inhibitory concentration index in presence of sulfamethoxazole after 18 hrs by broth microdilution-based checkerboard titration assay; type: functional
Staphylococcus aureus [38] = assay: Potentiation of sulfamethoxazole-mediated antibacterial activity against hospital-associated methicillin-resistant Staphylococcus aureus COL assessed as sulfamethoxazole MIC after 20 hrs by CLSI microdilution assay (reference value: 200 microg/ml); type: functional
Staphylococcus aureus [39] = assay: Synergistic antibacterial activity against methicillin-susceptible Staphylococcus aureus ATCC 29213 assessed as fractional inhibitory concentration index in presence of sulfamethoxazole after 18 hrs by broth microdilution-based checkerboard titration assay; type: functional
Staphylococcus aureus [40] = assay: Synergistic antibacterial activity against hospital-associated methicillin-resistant Staphylococcus aureus COL assessed as fractional inhibitory concentration index in presence of sulfamethoxazole after 18 hrs by broth microdilution-based checkerboard titration assay; type: functional
Staphylococcus aureus [41] = assay: Potentiation of sulfamethoxazole-mediated antibacterial activity against methicillin-resistant Staphylococcus aureus USA300 assessed as sulfamethoxazole MIC after 20 hrs by CLSI microdilution assay (reference value: 100 microg/ml); type: functional; conditions: USA300, 20 h
Staphylococcus aureus [42] = assay: Potentiation of sulfamethoxazole-mediated antibacterial activity against methicillin-susceptible Staphylococcus aureus ATCC 29213 assessed as sulfamethoxazole MIC after 20 hrs by CLSI microdilution assay (reference value: 100 microg/ml); type: functional; conditions: ATCC 29213, 20 h

SMILES: COc1ccc(Cc2cnc(N)nc2N)cc1OC [DIAVERIDINE]
- zone of inhibition at 5 µg/disc (Staphylococcus aureus [1]): 6 mm
- MIC (Staphylococcus aureus [2]): 10 µg/mL (≈ 38.4 µM)
- MBC (Staphylococcus aureus [3]): 20 µg/mL (≈ 76.8 µM)
- zone of inhibition at 5 µg/disc (Staphylococcus aureus [4]): 6 mm
- MIC (Staphylococcus aureus [5]): 5 µg/mL (≈ 19.2 µM)
- MBC (Staphylococcus aureus [6]): 5 µg/mL (≈ 19.2 µM)
- MBC (Staphylococcus aureus [7]): 10 µg/mL (≈ 38.4 µM)
- zone of inhibition at 5 µg/disc (Staphylococcus aureus [8]): 8.81 mm
- IC50 (A549): > 1000 µM
- MIC (Staphylococcus aureus [9]): 5 µg/mL (≈ 19.2 µM)

SMILES: Cc1cc(NS(=O)(=O)c2ccc(N)cc2)no1 [SULFAMETHOXAZOLE]
- FIC (Staphylococcus aureus [10]): 0.06
- MIC (Staphylococcus aureus [11]): 0.31 µg/mL
- MIC (Staphylococcus aureus [12]): 0.16 µg/mL
- FIC (Staphylococcus aureus [13]): 0.06
- FIC (Staphylococcus aureus [14]): 0.06
- MIC (Staphylococcus aureus [15]): 0.16 µg/mL (≈ 0.632 µM)
- MIC (Staphylococcus aureus [16]): 0.31 µg/mL
- MIC (Staphylococcus aureus [17]): 0.08 µg/mL (≈ 0.316 µM)
- MIC (Staphylococcus aureus [2]): 200 µg/mL (≈ 790 µM)
- FIC (Staphylococcus aureus [18]): 0.06
- MIC (Staphylococcus aureus [19]): 0.08 µg/mL (≈ 0.316 µM)
- FIC (Staphylococcus aureus [20]): 0.06
- MIC (Staphylococcus aureus [21]): 0.08 µg/mL (≈ 0.316 µM)
- FIC (Staphylococcus aureus [22]): 0.06
- MIC (Staphylococcus aureus [23]): 0.08 µg/mL (≈ 0.316 µM)
- FIC (Staphylococcus aureus [24]): 0.06
- MIC (Staphylococcus aureus [25]): 0.31 µg/mL
- FIC (Staphylococcus aureus [26]): 0.12
- MIC (Staphylococcus aureus [5]): 100 µg/mL (≈ 395 µM)
- FIC (Staphylococcus aureus [27]): 0.06
- FIC (Staphylococcus aureus [28]): 0.06
- MIC (Staphylococcus aureus [29]): 0.08 µg/mL (≈ 0.316 µM)
- FIC (Staphylococcus aureus [30]): 0.06
- MIC (Staphylococcus aureus [31]): 0.16 µg/mL
- FIC (Staphylococcus aureus [32]): 0.06
- MIC (Staphylococcus aureus [33]): 0.08 µg/mL (≈ 0.316 µM)
- MIC (Staphylococcus aureus [9]): 100 µg/mL (≈ 395 µM)

SMILES: COc1cc(Cc2cnc(N)nc2N)cc(OC)c1OC [TRIMETHOPRIM]
- zone of inhibition at 5 µg/disc (Staphylococcus aureus [1]): 22.8 mm
- FIC (Staphylococcus aureus [34]): 0.06
- MIC (Staphylococcus aureus [2]): 5 µg/mL (≈ 17.2 µM)
- MBC (Staphylococcus aureus [3]): 10 µg/mL (≈ 34.4 µM)
- zone of inhibition at 5 µg/disc (Staphylococcus aureus [4]): 6 mm
- FIC (Staphylococcus aureus [35]): 0.06
- FIC (Staphylococcus aureus [36]): 0.06
- fractional inhibitory concentration index (FICI) (Staphylococcus aureus [37]): 0.12
- MIC (Staphylococcus aureus [38]): 12.5 µg/mL
- fractional inhibitory concentration index (FICI) (Staphylococcus aureus [39]): 0.12
- MIC (Staphylococcus aureus [5]): 1.25 µg/mL (≈ 4.31 µM)
- MBC (Staphylococcus aureus [6]): 1.25 µg/mL (≈ 4.31 µM)
- MBC (Staphylococcus aureus [7]): 2.5 µg/mL (≈ 8.61 µM)
- zone of inhibition at 5 µg/disc (Staphylococcus aureus [8]): 20.2 mm
- fractional inhibitory concentration index (FICI) (Staphylococcus aureus [40]): 0.12
- MIC (Staphylococcus aureus [41]): 6.25 µg/mL
- MIC (Staphylococcus aureus [42]): 6.25 µg/mL
- MIC (Staphylococcus aureus [9]): 1.25 µg/mL (≈ 4.31 µM)
